The source made the active and inactive calls. The calls are words filed in the database; no cut-off is given here.
Columns and labels:
Trichophyton rubrum = test: Antifungal activity against Trichophyton rubrum Castellani Sab.1112 at 40 to 80 ug/ml after 2 weeks; assay type: functional, organism-based
Outline: (§1)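 Compound in aqueous HOAc/Me2SO was filter-sterilized and mixed into melted (50°) Sabouraud dextrose agar. Agar pH was 7.0-7.5 before addition and 6.0-6.5 after, giving final levels of 10-100 μg/ml. Quadrant plates were center-inoculated with a 2 × 2 mm piece of a 2-week-old mycelial culture, sealed and kept at 25°C. Colony expansion was measured weekly, with solvent and blank controls, in duplicate.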

Sporotrichum = test: Antifungal activity against Sporotrichum schenckii Hektoen & Perkins (1109) at 40 to 80 ug/ml after 2 weeks; assay type: functional, organism-based; outline: as §1
Histoplasma capsulatum [1] = test: Antifungal activity against Histoplasma capsulatum Darling isolate 1106 at 1 ug/ml after 1 week (reference value: 14 mm); assay type: functional; details: Darling isolate 1106, 168 h, read-out: DIZ
Histoplasma capsulatum [2] = test: Antifungal activity against Histoplasma capsulatum Darling isolate 1098 at 1 ug/ml after 1 week (reference value: 12 mm); assay type: functional; details: Darling isolate 1098, 168 h, read-out: DIZ
Histoplasma capsulatum [3] = test: Antifungal activity against Histoplasma capsulatum Darling isolate 1098 at 1 ug/ml after 2 weeks (reference value: 21 mm); assay type: functional; details: Darling isolate 1098, 336 h, read-out: DIZ
Histoplasma capsulatum [4] = test: Antifungal activity against Histoplasma capsulatum Darling isolate 1098 at 1 ug/ml after 3 weeks (reference value: 28 mm); assay type: functional; details: Darling isolate 1098, 504 h, read-out: DIZ
Blastomyces dermatitidis = test: Antifungal activity against Blastomyces dermatitidis Gilchrist & Stokes isolate 1107 at 1 ug/ml after 3 weeks (reference value: 40 mm); assay type: functional; details: Gilchrist & Stokes isolate 1107, 504 h, read-out: DIZ
Outline: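 Mycelial phase grown on Sabouraud dextrose agar at 25°C. Agar pH was set to 6 before the test solution was added and was 5.0-5.5 after. Test solutions contained HOAc and Me2SO, and solvent and blank controls were included. Each quadrant was center-inoculated with a 2 × 2 mm piece of a 2-week-old mycelial culture. Colony diameter was measured weekly for 3 weeks and reported as total increments (mm). Duplicates were run.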

Histoplasma capsulatum [5] = test: Antifungal activity against Histoplasma capsulatum Darling isolate 1106 at 1 ug/ml after 3 weeks (reference value: 31 mm); assay type: functional; details: Darling isolate 1106, 504 h, read-out: DIZ

SMILES | diameter of the inhibition zone (DIZ) (Trichophyton rubrum) | diameter of the inhibition zone (DIZ) (Sporotrichum) | zone of inhibition at 1 µg/mL (Histoplasma capsulatum [1]) | zone of inhibition at 1 µg/mL (Histoplasma capsulatum [2]) | zone of inhibition at 1 µg/mL (Histoplasma capsulatum [3]) | zone of inhibition at 1 µg/mL (Histoplasma capsulatum [4]) | zone of inhibition at 1 µg/mL (Blastomyces dermatitidis) | zone of inhibition at 1 µg/mL (Histoplasma capsulatum [5])
C[C@@H]1CC[C@@H](c2ccoc2)N2C(O)[C@@](C)(Sc3ccccc3)CC[C@@H]12 (stereo partly drawn) | Active | Active |  |  |  |  |  | 
C[C@@H]1[C@H](O)[C@@H](C)/C=C/C=C/C=C/C=C/C=C/C=C/C=C/[C@H](O[C@@H]2O[C@H](C)[C@@H](O)[C@H](N)[C@@H]2O)C[C@@H]2O[C@](O)(C[C@@H](O)C[C@@H](O)[C@H](O)CC[C@@H](O)C[C@@H](O)CC(=O)O[C@H]1C)C[C@H](O)[C@H]2C(=O)O [AMPHOTERICIN B] |  |  | 9 mm | 9 mm | 19 mm | 28 mm | 32 mm | 24 mm

From ChEMBL document CHEMBL3272198, “Preparation and in vitro antifungal activities of some quinolizidine derived hemiaminals and beta-tert-amino sulfides” (1976)
